Results as given in ChEMBL document CHEMBL1828531, “Pyrazol-3-propanoic acid derivatives as novel inhibitors of leukotriene biosynthesis in human neutrophils” (Eur J Med Chem, 2011).

Legend:
[1] = molecular target: T1, Polyunsaturated fatty acid lipoxygenase ALOX15 (Homo sapiens, UniProt P16050); test: Inhibition of 15-Lipoxygenase-mediated 15-HETE in human neutrophil after 15 mins by HPLC analysis
T1 sequence (P16050 whole entry): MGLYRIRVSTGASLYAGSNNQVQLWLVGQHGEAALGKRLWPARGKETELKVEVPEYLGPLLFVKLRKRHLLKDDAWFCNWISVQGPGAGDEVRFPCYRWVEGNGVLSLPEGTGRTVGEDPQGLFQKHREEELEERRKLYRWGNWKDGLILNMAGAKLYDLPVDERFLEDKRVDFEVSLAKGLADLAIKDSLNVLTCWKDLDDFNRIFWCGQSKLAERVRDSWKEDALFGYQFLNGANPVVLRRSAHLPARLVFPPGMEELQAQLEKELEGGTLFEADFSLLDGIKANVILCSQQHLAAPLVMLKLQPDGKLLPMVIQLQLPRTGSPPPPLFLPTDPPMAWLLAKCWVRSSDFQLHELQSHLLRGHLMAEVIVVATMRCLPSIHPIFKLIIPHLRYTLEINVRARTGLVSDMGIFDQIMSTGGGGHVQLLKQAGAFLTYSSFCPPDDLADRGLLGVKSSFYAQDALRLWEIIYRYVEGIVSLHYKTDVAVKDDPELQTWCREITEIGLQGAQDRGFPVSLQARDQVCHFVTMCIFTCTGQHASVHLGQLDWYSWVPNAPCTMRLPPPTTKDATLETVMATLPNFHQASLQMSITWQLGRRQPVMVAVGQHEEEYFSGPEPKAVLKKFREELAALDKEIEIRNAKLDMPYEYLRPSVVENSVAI
Procedure, shortened: (§1)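 Freshly isolated human blood neutrophils, 5 × 10^6/mL in PBS pH 7.4 with 1 mg/mL glucose and 1 mM CaCl2, preincubated with compound 15 min at RT. Stimulated with 2.5 µM A23187 plus 20 µM AA for 10 min at 37 °C. Stopped with methanol/HCl, PGB1 internal standard. 12-HETE or 15-HETE measured by HPLC. Residual activity tested at 30 µM.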

[2] = molecular target: T2, Polyunsaturated fatty acid lipoxygenase ALOX15 (Homo sapiens) (UniProt P16050); test: Inhibition of 15-Lipoxygenase-mediated 15-HETE in human neutrophil assessed as residual activity at 30 uM after 15 mins by HPLC analysis; procedure, shortened: as §1
T2 sequence (whole entry): T1 sequence (P16050 whole entry)

[3] = molecular target: T3, Polyunsaturated fatty acid 5-lipoxygenase (Homo sapiens) (UniProt P09917); test: Inhibition of recombinant human 5-Lipoxygenase expressed in Escherichia coli lysate assessed as residual activity using arachidonic acid as substrate at 10 uM after 10 mins by HPLC analysis
T3 sequence (whole entry): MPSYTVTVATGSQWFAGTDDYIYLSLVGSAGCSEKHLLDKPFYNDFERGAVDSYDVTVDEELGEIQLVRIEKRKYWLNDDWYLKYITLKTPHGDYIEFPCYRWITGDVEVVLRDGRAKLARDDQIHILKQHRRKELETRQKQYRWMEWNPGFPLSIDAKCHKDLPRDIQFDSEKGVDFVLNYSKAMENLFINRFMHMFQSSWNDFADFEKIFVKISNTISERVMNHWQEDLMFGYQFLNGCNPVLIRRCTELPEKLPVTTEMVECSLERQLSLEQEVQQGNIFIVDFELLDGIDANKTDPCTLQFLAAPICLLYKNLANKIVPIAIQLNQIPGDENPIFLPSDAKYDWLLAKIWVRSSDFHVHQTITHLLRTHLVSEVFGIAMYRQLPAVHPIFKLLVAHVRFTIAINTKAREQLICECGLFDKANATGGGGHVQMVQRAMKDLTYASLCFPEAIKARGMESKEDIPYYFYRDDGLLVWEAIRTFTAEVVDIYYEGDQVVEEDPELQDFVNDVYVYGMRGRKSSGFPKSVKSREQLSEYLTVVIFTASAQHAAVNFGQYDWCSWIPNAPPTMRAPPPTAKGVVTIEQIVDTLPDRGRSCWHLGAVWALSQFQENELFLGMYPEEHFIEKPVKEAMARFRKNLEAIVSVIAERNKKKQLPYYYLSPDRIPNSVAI
Procedure, shortened: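 Human 5-LO expressed at 30 °C in E. coli MV1190 (pT3-5LO); lysate 40,000 g supernatant in PBS pH 7.4 with 1 mM EDTA. Preincubated with compound 10 min at 4 °C, warmed 30 s at 37 °C. Started with 2 mM CaCl2 plus 20 µM AA, 10 min at 37 °C. Methanol stop, HPLC. Residual % versus 0.3% DMSO vehicle, n = 3–5.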

[4] = molecular target: T4, Polyunsaturated fatty acid 5-lipoxygenase (Homo sapiens, UniProt P09917); test: Inhibition of 5-Lipoxygenase in arachidonic acid-stimulated human neutrophils after 15 mins by HPLC analysis in presence of A23187
T4 sequence (P09917 whole entry): T3 sequence (whole entry)
Procedure, shortened: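 Human neutrophils, 5 × 10^6/mL in PBS/glucose/1 mM CaCl2, preincubated 15 min at RT, then 2.5 µM A23187 plus 20 µM AA for 10 min at 37 °C. Methanol stop, PGB1 internal standard, HPLC of LTB4, its all-trans isomers and 5-H(p)ETE. Residual % versus 0.3% DMSO vehicle, mean ± SEM, n = 3–5. IC50 by linear interpolation from 4–5 concentrations.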

IC50 [1] [µM]	Activity [2] [%]	Activity [3] [%]	IC50 [4] [µM]	Compound
> 10	71	84	15	CCOC(=O)C1CCN(C(=O)CCc2cc(-c3ccc(C(F)(F)F)cc3)n(-c3ccc(Cl)nn3)n2)CC1
> 10	124	92.6	2	Cc1ccc(-c2cc(CCC(=O)Oc3ccc(C(C)C)cc3)nn2-c2ccccc2)cc1
> 10	196	79.5	2.4	CCOC(=O)C1CCN(C(=O)CCc2cc(-c3ccc(C)cc3)n(-c3ccccc3)n2)CC1
> 10	92	86.1	> 10	Cc1ccc(-c2cc(CCC(=O)Oc3ccc(C(C)C)cc3)nn2-c2ccc3ccccc3n2)cc1
> 10	145	115	3.5	Cc1ccc(-c2cc(CCC(=O)N3CCN(Cc4ccc(C(C)(C)C)cc4)CC3)nn2-c2ccc3ccccc3n2)cc1
–	–	83.4	8	Cc1ccc(-c2cc(CCC(=O)Oc3ccc(C(C)C)cc3)nn2-c2ccc(Cl)nn2)cc1
> 10	261	62.9	2.7	Cc1ccc(-c2cc(CCC(=O)N3CCN(Cc4ccc(C(C)(C)C)cc4)CC3)nn2-c2ccccc2)cc1
> 10	149	55.9	4	CCOC(=O)C1CCN(C(=O)CCc2cc(-c3ccc(C)cc3)n(-c3ccc4ccccc4n3)n2)CC1
> 10	175	103	1.6	CC(C)(C)c1ccc(CN2CCN(C(=O)CCc3cc(-c4ccc(F)cc4)n(-c4ccc(Cl)nn4)n3)CC2)cc1
